Consider two compounds from ChEMBL document CHEMBL3046951, “Volatile constituents from the leaves of Callicarpa japonica Thunb. and their antibacterial activities” (2004).

What all share (type): functional
Test [1] concerns Listeria monocytogenes. The test is described as follows: Antimicrobial activity against Listeria monocytogenes ATCC 19111 assessed as growth inhibition rate at 64.76 mg/l after 72 hr by spectrophotometry. The note with it: ATCC 19111, 72 h, read-out: GI. The method in brief:
(§1)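 L. monocytogenes was grown at 30 °C in tryptic soy broth, subcultured for 18 h, and exposed to pure volatile compounds (>95% purity). Growth was followed by Bioscreen C optical density every 24 h for 72 h against a 10% Tween 80 control.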

The test system of test [2] is Vibrio parahaemolyticus. The test is described as follows: Antimicrobial activity against Vibrio parahaemolyticus ATCC 33844 assessed as growth inhibition rate at 64.76 mg/l after 72 hr by spectrophotometry. The note with it: ATCC 33844, 72 h, read-out: GI.
Test [3] relates to Salmonella typhimurium. As to the kind of experiment: Antimicrobial activity against Salmonella enterica subsp. enterica serovar Typhimurium ATCC 14028 assessed as growth inhibition rate at 64.76 mg/l after 72 hr by spectrophotometry. Conditions: ATCC 14028, 72 h, read-out: GI.
The subject of test [4] is Escherichia coli. As to the kind of experiment: Antimicrobial activity against Escherichia coli O157:H7 ATCC 43894 assessed as growth inhibition rate at 64.76 mg/l after 72 hr by spectrophotometry. The note with it: O157:H7 ATCC 43894, 72 h, read-out: GI. In short, it runs like this: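 Authentic volatiles (>95% purity; 2,4-heptadienal 90%) tested against 18 h subcultures. Growth media: E. coli O157:H7 and S. aureus in tryptic soy broth at 37 °C; L. monocytogenes in tryptic soy broth at 30 °C; V. parahaemolyticus in tryptic soy broth + 3% NaCl at 37 °C; S. typhimurium in nutrient broth at 30 °C. Bioscreen C OD every 24 h for 72 h versus 10% Tween 80 control.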

Test [5] concerns Staphylococcus aureus. As to the kind of experiment: Antimicrobial activity against Staphylococcus aureus ATCC 25923 assessed as growth inhibition rate at 64.76 mg/l after 72 hr by spectrophotometry. The note with it: ATCC 25923, 72 h, read-out: GI.
The subject of test [6] is Bacillus cereus. As to the kind of experiment: Antimicrobial activity against Bacillus cereus ATCC 11778 assessed as growth inhibition rate at 64.76 mg/l after 72 hr by spectrophotometry. Conditions: ATCC 11778, 72 h, read-out: GI. The method in brief: (§2)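 Pure volatile compounds (purity >95%; one at 90%) were tested against B. cereus ATCC 11778. The strain was grown at 30 °C in nutrient broth for 24 h, then subcultured for 18 h. Optical density was read in a Bioscreen C every 24 h for 72 h, with 10% Tween 80 as the control.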

In test [7] the test system is Listeria monocytogenes. As to the kind of experiment: Antimicrobial activity against Listeria monocytogenes ATCC 19111 assessed as growth inhibition rate at 1470.8 mg/l after 72 hr by spectrophotometry. Conditions: ATCC 19111, 72 h, read-out: GI. The method in brief:
as §1

Test [8] deals with Vibrio parahaemolyticus. As to the kind of experiment: Antimicrobial activity against Vibrio parahaemolyticus ATCC 33844 assessed as growth inhibition rate at 1470.8 mg/l after 72 hr by spectrophotometry. The note with it: ATCC 33844, 72 h, read-out: GI.
Test [9] has as its system Salmonella typhimurium. As to the kind of experiment: Antimicrobial activity against Salmonella enterica subsp. enterica serovar Typhimurium ATCC 14028 assessed as growth inhibition rate at 1470.8 mg/l after 72 hr by spectrophotometry. The note with it: ATCC 14028, 72 h, read-out: GI. The method in brief: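 Salmonella Typhimurium ATCC 14028 grown in nutrient broth at 30 °C, precultured 24 h, then subcultured 1:100 for 18 h before testing. Single volatile compounds (>95% pure) were added. OD was read every 24 h over 72 h in a Bioscreen C, with 10% Tween 80 as the comparison control.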

For test [10], the system named is Escherichia coli. As to the kind of experiment: Antimicrobial activity against Escherichia coli O157:H7 ATCC 43894 assessed as growth inhibition rate at 1470.8 mg/l after 72 hr by spectrophotometry. Conditions: O157:H7 ATCC 43894, 72 h, read-out: GI.
Test [11] relates to Staphylococcus aureus. The test is described as follows: Antimicrobial activity against Staphylococcus aureus ATCC 25923 assessed as growth inhibition rate at 1470.8 mg/l after 72 hr by spectrophotometry. Conditions: ATCC 25923, 72 h, read-out: GI.
The test system of test [12] is Bacillus cereus. As to the kind of experiment: Antimicrobial activity against Bacillus cereus ATCC 11778 assessed as growth inhibition rate at 1470.8 mg/l after 72 hr by spectrophotometry. Conditions: ATCC 11778, 72 h, read-out: GI. The method in brief: as §2

For `C/C1=C\CC/C(C)=C/CC(C)(C)/C=C/C1` [ALPHA-HUMULONE], the inhibition of growth at 64.76 µg/mL stood at 13.9% with Listeria monocytogenes [1]; 15.7% in the test with Vibrio parahaemolyticus [2]; 6.9% with Salmonella typhimurium [3]; 4.6% in the test with Escherichia coli [4]; 6.6% in the test on Staphylococcus aureus [5]; 40.1% in the test with Bacillus cereus [6].

With `C=C1CC/C=C(/C)CC[C@@H]2[C@@H]1CC2(C)C` [CARYOPHYLLENE], the inhibition of growth at 1470.8 µg/mL in the test on Listeria monocytogenes [7] amounted to 7.2%; in the test on Vibrio parahaemolyticus [8], 26.5%; in the test with Salmonella typhimurium [9] it was 10.2%; with Escherichia coli [10], 12.8%; in the test with Staphylococcus aureus [11] it was 54.7%; in the test with Bacillus cereus [12], 32.1%.
